Data as given in publication PMC2649372 (Biochemistry, 2008).
Changes are numbered by the printed parent chain. Marks after values point to notes of the source that are not given here.

What was measured:
[1] = molecular target: T1, N128-Akp mutant 5-HT3 receptor (mouse 5-HT3A subunit) (Mus musculus, UniProt Q6J1J7); assay: Agonist-induced currents, voltage clamp electrophysiology in Xenopus oocytes; format: cell-based
T1 sequence (Q6J1J7 24-483): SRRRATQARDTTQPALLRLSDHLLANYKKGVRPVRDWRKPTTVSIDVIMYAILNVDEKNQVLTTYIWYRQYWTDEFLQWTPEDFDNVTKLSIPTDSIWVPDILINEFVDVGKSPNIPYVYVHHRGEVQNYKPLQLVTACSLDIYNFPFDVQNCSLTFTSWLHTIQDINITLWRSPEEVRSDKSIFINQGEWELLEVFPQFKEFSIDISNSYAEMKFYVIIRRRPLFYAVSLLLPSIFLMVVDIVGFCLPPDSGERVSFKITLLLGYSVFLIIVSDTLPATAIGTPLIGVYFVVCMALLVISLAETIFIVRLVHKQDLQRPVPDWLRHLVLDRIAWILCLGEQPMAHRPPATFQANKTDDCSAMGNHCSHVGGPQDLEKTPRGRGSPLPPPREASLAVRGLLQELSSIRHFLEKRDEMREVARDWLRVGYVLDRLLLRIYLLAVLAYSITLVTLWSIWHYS
Method in brief: (§1)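 Mouse 5-HT3A receptor carrying Nha or Akp, introduced by nonsense suppression. Stage V-VI Xenopus oocytes were co-injected with 5 ng cRNA and 25 ng photodeprotected aminoacyl-tRNA. Controls received tRNA without an amino acid. At 24-72 h, agonist currents were recorded by two-electrode voltage clamp at -60 mV, 22-25 °C, in Ca-free ND96 (pH 7.5).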

[2] = molecular target: T2, E129D mutant 5-HT3 receptor (mouse 5-HT3A subunit) (Mus musculus, UniProt P23979, E129D); assay: Agonist-induced currents, voltage clamp electrophysiology in Xenopus oocytes; format: cell-based; details: E129D
T2 sequence (P23979 24-483 isoform P23979-2 E129D limits assumed): T1 sequence (Q6J1J7 24-483) with E106D, L436F

[3] = molecular target: E129Q mutant 5-HT3 receptor (mouse 5-HT3A subunit) (Mus musculus, UniProt P23979, E129Q); assay: as above; format: cell-based; details: NR = no response
Chain of E129Q mutant 5-HT3 receptor (mouse 5-HT3A subunit) (P23979 24-483 isoform P23979-2 E129Q limits assumed): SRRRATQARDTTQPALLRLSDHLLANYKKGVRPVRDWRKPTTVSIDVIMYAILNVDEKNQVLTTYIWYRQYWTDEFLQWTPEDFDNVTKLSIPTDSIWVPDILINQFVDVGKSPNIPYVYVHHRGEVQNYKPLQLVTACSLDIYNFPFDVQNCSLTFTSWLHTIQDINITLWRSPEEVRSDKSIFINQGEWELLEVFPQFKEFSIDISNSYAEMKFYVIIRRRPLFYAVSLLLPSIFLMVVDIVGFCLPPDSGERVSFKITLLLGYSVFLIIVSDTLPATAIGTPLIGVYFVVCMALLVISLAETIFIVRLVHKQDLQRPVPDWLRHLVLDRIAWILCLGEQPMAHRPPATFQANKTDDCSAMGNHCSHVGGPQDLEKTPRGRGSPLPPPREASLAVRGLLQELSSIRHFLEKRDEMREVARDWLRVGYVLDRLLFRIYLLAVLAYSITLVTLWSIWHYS

[4] = molecular target: T3, N128R mutant 5-HT3 receptor (mouse 5-HT3A subunit) (Mus musculus, UniProt P23979, N128R); assay: as above; format: cell-based; details: SR = small (<100 nA) responses
T3 sequence (P23979 24-483 isoform P23979-2 N128R limits assumed): T1 sequence (Q6J1J7 24-483) with N105R, L436F

[5] = molecular target: N128-Nha mutant 5-HT3 receptor (mouse 5-HT3A subunit); assay: Agonist-induced currents, voltage clamp electrophysiology in Xenopus oocytes; format: cell-based; details: SR = small (<100 nA) responses
Method in brief: as §1

[6] = molecular target: E129A mutant 5-HT3 receptor (mouse 5-HT3A subunit) (Mus musculus, UniProt P23979, E129A); assay: Agonist-induced currents, voltage clamp electrophysiology in Xenopus oocytes; format: cell-based; details: NR = no response
Chain of E129A mutant 5-HT3 receptor (mouse 5-HT3A subunit) (P23979 24-489 E129A): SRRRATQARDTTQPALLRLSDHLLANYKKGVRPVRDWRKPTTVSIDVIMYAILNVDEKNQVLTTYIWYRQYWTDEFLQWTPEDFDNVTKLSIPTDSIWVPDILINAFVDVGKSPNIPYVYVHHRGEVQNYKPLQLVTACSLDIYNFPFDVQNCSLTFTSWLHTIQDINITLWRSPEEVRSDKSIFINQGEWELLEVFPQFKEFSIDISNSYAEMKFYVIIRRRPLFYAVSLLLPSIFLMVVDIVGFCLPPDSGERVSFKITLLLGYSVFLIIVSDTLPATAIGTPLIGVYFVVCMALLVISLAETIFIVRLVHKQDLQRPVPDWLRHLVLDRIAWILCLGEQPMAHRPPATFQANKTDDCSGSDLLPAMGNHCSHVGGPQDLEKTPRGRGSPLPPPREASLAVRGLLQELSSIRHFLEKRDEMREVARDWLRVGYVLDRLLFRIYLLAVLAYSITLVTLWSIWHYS

[7] = molecular target: E129G mutant 5-HT3 receptor (mouse 5-HT3A subunit) (Mus musculus, UniProt P23979, E129G); assay: as above; format: cell-based; details: NR = no response
Chain of E129G mutant 5-HT3 receptor (mouse 5-HT3A subunit) (P23979 24-483 isoform P23979-2 E129G limits assumed): as the sequence (P23979 24-483 isoform P23979-2 E129Q limits assumed) above, with Q106G counted along it

[8] = molecular target: E129K mutant 5-HT3 receptor (mouse 5-HT3A subunit) (Mus musculus, UniProt P23979, E129K); assay: as above; format: cell-based; details: NR = no response
Chain of E129K mutant 5-HT3 receptor (mouse 5-HT3A subunit) (P23979 24-483 isoform P23979-2 E129K limits assumed): as the sequence (P23979 24-483 isoform P23979-2 E129Q limits assumed) above, with Q106K counted along it

[9] = test system: Asn128 mutant 5-HT3 receptors (all except Ala and Val); assay: Relative efficacy of mCPBG, voltage clamp electrophysiology in Xenopus oocytes; format: cell-based, mouse; details: Asn128 mutations

## NCCc1c[nH]c2ccc(O)cc12 [5-HT, 5-hydroxytryptamine]
[1]
  EC50: 4.6 µM
  nH (Hill coefficient): 1.49 ± 0.06 ^b
  pEC50: 5.33 ± 0.01 ^b
[2]
  nH (Hill coefficient): 1.81 ± 0.16 ^b
  size of agonist response (current): > 5 µA
[3]
  nH (Hill coefficient): 1.55 ± 0.07 ^b

## N=C(N)NC(=N)Nc1cccc(Cl)c1 [mCPBG, m-chlorophenylbiguanide]
[4]
  EC50: 7.3 µM
  nH (Hill coefficient): 1.93 ± 0.16
  pEC50: 5.14 ± 0.02 ^b
[5]
  EC50: 2.8 µM
  nH (Hill coefficient): 2.18 ± 0.23
  pEC50: 5.55 ± 0.02 ^b
[6]
  EC50: > 100 µM
[2]
  EC50: 0.25 µM
  nH (Hill coefficient): 1.19 ± 0.31
  size of agonist response (current): > 5 µA
[2]; SR = small (<100 nA) responses
  pEC50: 6.60 ± 0.10
[7]
  EC50: > 100 µM
[8]
  EC50: > 100 µM
[9]
  increase of mCPBG Rmax compared to that of WT: 2−19 fold
